From publication PMC4839537 (Biochemical pharmacology, 2016)
Numbered stars: 1 amine (or outer) side, 2 acyl side, 3 side chain; on linkers, the order of the positions; unused ones are H or OH. Bridge positions count the residues as written; N and C are the ends. Square brackets hold non-standard residues; d marks the D form. Peptide text beside a SMILES is read from it. * marks the point of attachment. Leu(3R-OH,Nα-propionyl) = CCC(=O)N[C@H](C(=O)*)[C@H](O)C(C)C; X2 = CC(=O)NC(C(=O)OC(C(C)C)C(N[*:1])C(=O)[*:2])C(O)C(C)C; X1 = CC(C)[C@@H](O[*:3])[C@H](N[*:1])C(=O)[*:2]; NMeT = CN[CH](C(=O)O)[CH](C)O; dPhLac = O=C(O)[C@H](O)Cc1ccccc1; PhLac = O=C(O)[CH](O)Cc1ccccc1; NMeA = CN[CH](C)C(=O)O; NMeDha = C=C(NC)C(=O)O

Tests used:
P2Y1R (Gq-coupled) = P2Y1R (Gq-coupled) (Homo sapiens, UniProt P47900); format: cell-based
platelet aggregation = conditions: cited from earlier work
endogenous human P2Y1R = endogenous human P2Y1R (Homo sapiens, UniProt P47900); format: cell-based
[1] = molecular target: recombinant human M3 muscarinic receptor (Gαq) (Homo sapiens, UniProt P20309); format: cell-based
P2Y1R = P2Y1R (Homo sapiens, UniProt P47900); format: cell-based
human A1AR (Gi-coupled) = human A1AR (Gi-coupled) (Homo sapiens, UniProt P30542); format: cell-based
A1AR = A1AR (Homo sapiens, UniProt P30542); format: cell-based
[2] = molecular target: M2 muscarinic receptor (Gi-coupled) (Homo sapiens, UniProt P08172); format: cell-based
P2Y12R (Gi-coupled) = P2Y12R (Gi-coupled) (Homo sapiens, UniProt Q9H244); format: cell-based
Gαi subunits = conditions: cited from earlier work
[3] = molecular target: recombinant human A2BAR (Gαs) (Homo sapiens, UniProt P29275); format: cell-based
[4] = cited from earlier work
M2 muscarinic receptor = M2 muscarinic receptor (Homo sapiens, UniProt P08172); format: cell-based
endogenous A1AR = endogenous A1AR (Mesocricetus auratus, UniProt A0A1U8BVR4); format: cell-based, Syrian hamster
Gi-coupled P2Y12R = Gi-coupled P2Y12R (Homo sapiens, UniProt Q9H244); format: cell-based
Gαq-coupled P2Y1R = Gαq-coupled P2Y1R (Homo sapiens, UniProt P47900); assay: Akt1/2/3 phosphorylation in 1321N1 cells expressing the P2Y1R; format: cell-based; conditions: UBO-QIC 100 nM
Summary of the method: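 1321N1 astrocytoma cells expressing human P2Y1R were seeded at 30,000 cells/100 μl in complete medium. After attachment they were serum-starved overnight, pretreated with test compound (100 nM) for 30 min, then given agonist in Hank's buffered salt solution for 20 min. Lysed cells were assayed for p-Akt1/2/3 (Ser473) by AlphaScreen SureFire. Mean ± SEM of 3 independent experiments in duplicate.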

[5] = system: Gαq-coupled T1R1/T1R3 heterodimeric taste receptor; conditions: MIN6 cells; cited from earlier work
ERK1/2 activation = ERK1/2 activation mediated through various GPCRs; format: cell-based
Summary of the method: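 CHO (A1AR, M2, M3) or 1321N1 (P2Y1R) cells were seeded at 30,000 cells/100 μl and serum-starved overnight after attachment. Pretreatment was test compound or GO6983 (10 μM) for 30 min, or pertussis toxin (200 ng/ml) overnight. Agonists in Hank's buffered salt solution were applied for 5 min. Cells were lysed and p-ERK1/2 (Thr202/Tyr204) was read by AlphaScreen SureFire.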

Gα16 = conditions: 1 μM; cited from earlier work
Gi-coupled A1AR = Gi-coupled A1AR (Homo sapiens, UniProt P30542); format: cell-based
recombinant human A2AAR = recombinant human A2AAR (Homo sapiens, UniProt P29274); assay: CGS21680-induced cAMP accumulation in CHO cells expressing the A2AAR; format: cell-based; conditions: data not shown
Summary of the method: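 CHO cells stably expressing human A2AAR were grown in DMEM with 10% FBS, penicillin/streptomycin and glutamine, then plated in 96-well plates overnight. Cells were pretreated with test compound (300 nM) for 30 min or with pertussis toxin (200 ng/ml) overnight. Agonist was then added with rolipram (10 μM). Supernatant was removed, cells were lysed in 0.3% Tween-20, and cAMP was measured by AlphaScreen.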

Gαq [6] = conditions: 10 μM, 5 min pretreatment; cited from earlier work
Gα15 = conditions: cited from earlier work
Gβγ = conditions: 10 μM, 5 min pretreatment; compared with PTX 50 ng/ml for 6 h; cited from earlier work
Gαq [7] = conditions: cited from earlier work
M3 muscarinic receptor = M3 muscarinic receptor (Homo sapiens, UniProt P20309); format: cell-based
Chain of M3 muscarinic receptor (P20309 whole entry): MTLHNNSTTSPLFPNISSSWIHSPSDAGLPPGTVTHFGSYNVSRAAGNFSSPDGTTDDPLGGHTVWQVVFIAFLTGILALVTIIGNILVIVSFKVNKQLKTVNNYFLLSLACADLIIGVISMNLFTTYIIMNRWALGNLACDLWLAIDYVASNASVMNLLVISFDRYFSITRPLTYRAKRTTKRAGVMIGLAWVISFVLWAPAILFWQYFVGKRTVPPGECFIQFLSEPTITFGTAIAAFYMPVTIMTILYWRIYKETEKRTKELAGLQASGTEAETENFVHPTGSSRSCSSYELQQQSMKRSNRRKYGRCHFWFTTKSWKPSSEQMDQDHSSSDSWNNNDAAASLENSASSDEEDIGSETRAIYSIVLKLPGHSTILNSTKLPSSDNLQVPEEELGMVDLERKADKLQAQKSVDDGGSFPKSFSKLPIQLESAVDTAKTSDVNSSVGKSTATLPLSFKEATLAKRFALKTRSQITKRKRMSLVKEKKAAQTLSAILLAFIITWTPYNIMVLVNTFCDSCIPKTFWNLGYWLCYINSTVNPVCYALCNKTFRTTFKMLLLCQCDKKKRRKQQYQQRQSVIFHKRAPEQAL

Chain of P2Y12R (Gi-coupled) (Q9H244 whole entry): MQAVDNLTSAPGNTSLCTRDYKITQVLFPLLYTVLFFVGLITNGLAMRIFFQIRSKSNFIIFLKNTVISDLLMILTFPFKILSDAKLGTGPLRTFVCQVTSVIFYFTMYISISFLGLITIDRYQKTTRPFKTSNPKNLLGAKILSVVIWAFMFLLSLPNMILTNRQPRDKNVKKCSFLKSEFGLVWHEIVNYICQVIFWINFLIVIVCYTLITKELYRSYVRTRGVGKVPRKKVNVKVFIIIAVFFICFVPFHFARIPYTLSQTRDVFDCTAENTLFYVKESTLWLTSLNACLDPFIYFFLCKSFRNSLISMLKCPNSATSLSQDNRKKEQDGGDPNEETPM
Chain of Gi-coupled P2Y12R (Q9H244 whole entry): as above
Chain of M2 muscarinic receptor (Gi-coupled) (P08172 whole entry): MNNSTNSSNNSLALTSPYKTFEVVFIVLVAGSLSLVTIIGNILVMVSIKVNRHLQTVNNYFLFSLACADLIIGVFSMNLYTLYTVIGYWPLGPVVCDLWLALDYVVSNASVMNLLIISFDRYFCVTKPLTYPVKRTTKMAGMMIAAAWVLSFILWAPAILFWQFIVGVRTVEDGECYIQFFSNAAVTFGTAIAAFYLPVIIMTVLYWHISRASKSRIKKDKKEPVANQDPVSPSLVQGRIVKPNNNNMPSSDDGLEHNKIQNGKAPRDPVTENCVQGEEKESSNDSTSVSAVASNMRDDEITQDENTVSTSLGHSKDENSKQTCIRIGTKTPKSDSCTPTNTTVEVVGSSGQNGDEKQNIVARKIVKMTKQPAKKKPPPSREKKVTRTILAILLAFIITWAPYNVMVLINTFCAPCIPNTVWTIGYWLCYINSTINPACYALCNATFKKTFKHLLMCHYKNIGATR
Chain of human A1AR (Gi-coupled) (P30542 whole entry): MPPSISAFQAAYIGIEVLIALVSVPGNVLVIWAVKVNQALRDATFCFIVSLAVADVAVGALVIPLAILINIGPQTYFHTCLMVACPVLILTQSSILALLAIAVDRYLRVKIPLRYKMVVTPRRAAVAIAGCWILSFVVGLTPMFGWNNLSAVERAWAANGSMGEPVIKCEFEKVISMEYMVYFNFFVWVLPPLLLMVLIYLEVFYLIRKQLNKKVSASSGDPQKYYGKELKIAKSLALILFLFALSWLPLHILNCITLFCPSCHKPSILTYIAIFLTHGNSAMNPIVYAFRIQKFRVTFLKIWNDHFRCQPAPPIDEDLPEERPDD
Chain of P2Y1R (P47900 whole entry): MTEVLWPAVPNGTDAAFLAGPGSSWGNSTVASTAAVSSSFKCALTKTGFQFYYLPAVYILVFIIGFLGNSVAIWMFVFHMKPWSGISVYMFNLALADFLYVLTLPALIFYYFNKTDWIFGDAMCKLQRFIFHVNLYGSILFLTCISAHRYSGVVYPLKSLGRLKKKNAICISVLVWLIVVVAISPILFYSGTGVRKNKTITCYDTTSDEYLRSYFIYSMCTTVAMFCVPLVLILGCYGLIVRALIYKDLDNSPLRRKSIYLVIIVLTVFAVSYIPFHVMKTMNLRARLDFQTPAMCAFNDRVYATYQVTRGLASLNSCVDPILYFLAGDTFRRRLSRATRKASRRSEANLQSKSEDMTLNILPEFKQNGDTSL
Chain of P2Y1R (Gq-coupled) (P47900 whole entry): as above
Chain of recombinant human A2AAR (P29274 whole entry): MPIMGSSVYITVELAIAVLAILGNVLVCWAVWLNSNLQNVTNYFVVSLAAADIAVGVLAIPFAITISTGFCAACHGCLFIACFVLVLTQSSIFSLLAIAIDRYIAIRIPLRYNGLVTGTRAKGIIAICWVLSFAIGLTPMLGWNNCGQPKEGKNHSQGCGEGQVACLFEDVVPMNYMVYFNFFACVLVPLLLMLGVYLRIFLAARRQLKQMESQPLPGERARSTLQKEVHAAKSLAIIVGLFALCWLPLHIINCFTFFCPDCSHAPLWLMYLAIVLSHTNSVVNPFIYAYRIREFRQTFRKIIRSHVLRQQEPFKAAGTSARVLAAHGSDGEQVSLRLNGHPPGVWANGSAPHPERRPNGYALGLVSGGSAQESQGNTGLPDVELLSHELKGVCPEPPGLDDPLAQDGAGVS
Chain of endogenous A1AR (A0A1U8BVR4 1-326): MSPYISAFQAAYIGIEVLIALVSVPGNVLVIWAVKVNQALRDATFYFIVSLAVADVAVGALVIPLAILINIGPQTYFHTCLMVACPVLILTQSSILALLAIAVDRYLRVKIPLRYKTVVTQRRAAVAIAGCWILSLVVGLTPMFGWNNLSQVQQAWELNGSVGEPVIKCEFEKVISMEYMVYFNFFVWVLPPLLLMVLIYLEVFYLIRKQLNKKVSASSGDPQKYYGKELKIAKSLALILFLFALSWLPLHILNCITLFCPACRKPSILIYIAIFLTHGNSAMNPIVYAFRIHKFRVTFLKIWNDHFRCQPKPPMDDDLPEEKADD
Chain of M2 muscarinic receptor (P08172 whole entry): as the sequence (P08172 whole entry) above
Chain of recombinant human A2BAR (Gαs) (P29275 whole entry): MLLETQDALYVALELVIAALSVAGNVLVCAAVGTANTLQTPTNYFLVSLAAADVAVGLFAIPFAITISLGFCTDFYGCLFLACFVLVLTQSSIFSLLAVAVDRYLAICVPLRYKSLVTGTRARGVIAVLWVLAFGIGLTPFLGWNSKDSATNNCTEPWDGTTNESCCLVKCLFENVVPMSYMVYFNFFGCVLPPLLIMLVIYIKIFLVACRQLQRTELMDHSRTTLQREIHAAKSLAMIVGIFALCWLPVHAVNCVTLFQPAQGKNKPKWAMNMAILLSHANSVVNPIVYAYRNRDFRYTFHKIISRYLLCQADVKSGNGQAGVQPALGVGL
Chain of Gi-coupled A1AR (P30542 whole entry): as the sequence (P30542 whole entry) above
Chain of A1AR (P30542 whole entry): as above
Chain of recombinant human M3 muscarinic receptor (Gαq) (P20309 whole entry): as the sequence (P20309 whole entry) above
Chain of endogenous human P2Y1R (P47900 whole entry): as the sequence (P47900 whole entry) above
Chain of Gαq-coupled P2Y1R (P47900 whole entry): as above

**Q.** Which “Effect on agonist effects (calcium)” value (P2Y1R (Gq-coupled)) does the source give for `C=C1C(=O)N[C@@H](C)C(=O)N(C)[C@@H](C)C(=O)N[C@@H]([C@H](OC(=O)[C@@H](NC(=O)CC)[C@H](O)C(C)C)C(C)C)C(=O)N(C)[C@@H]([C@@H](C)OC)C(=O)O[C@H](C(C)C)[C@H](NC(C)=O)C(=O)O[C@H](Cc2ccccc2)C(=O)N1C` [UBO-QIC, L-threonine, (3R)-N-acetyl-3-hydroxy-L-leucyl-(αR)-α-hydroxybenzenepropanoyl-2,3-didehydro-N-methylalanyl-L-alanyl-N-methyl-L-alanyl-(3R)-3-[[(2S,3R)-3-hydroxy-4-methyl-1-oxo-2-[(1-oxopropyl)amino]pentyl]oxy]-L-leucyl-N,O-dimethyl-, (7→1)-lactone] (Ac-[X1][dPhLac][NMeDha]A[NMeA][X1](Leu(3R-OH,Nα-propionyl))[NMeT](Me); ester 1-C) here?
**A.** Its value is “completely blocked”.

**Q.** What about the “Effect on calcium responses” value (P2Y1R (Gq-coupled)) of the same compound?
**A.** The value was “completely blocked”.

**Q.** And the “Effect on platelet aggregation” value (platelet aggregation)?
**A.** The value was “inhibit platelet aggregation”.

**Q.** What about the “Effect on MRS2365-mediated calcium transients” value (endogenous human P2Y1R) of the same compound?
**A.** Its value is “antagonizes”.

**Q.** And the “Effect of inhibitor on carbachol-induced Ca2+ transients” value [1]?
**A.** Its value is “completely blocked”.

**Q.** What about the “Block of the maximal agonist effect in ERK1/2 phosphorylation” value (“Block of the maximal agonist effect” below) (P2Y1R) of the same compound?
**A.** The value was ≤ 30%.

**Q.** And the “Effect on agonist effects (calcium)” value (human A1AR (Gi-coupled))?
**A.** Its value is “completely blocked”.

**Q.** What about the “Effect on calcium responses” value (human A1AR (Gi-coupled)) of the same compound?
**A.** Its value is “completely blocked”.

**Q.** And the “Block of the maximal agonist effect” value (A1AR)?
**A.** The value was ≤ 30%.

**Q.** What about the “Effect on agonist effects (calcium)” value [2] of the same compound?
**A.** Its value is “completely blocked”.

**Q.** What about the “Effect on calcium responses” value [2] of the same compound?
**A.** Its value is “completely blocked”.

**Q.** And the “Effect on agonist effects (calcium)” value (P2Y12R (Gi-coupled))?
**A.** The value was “completely blocked”.

**Q.** What about the “Effect on calcium responses” value (P2Y12R (Gi-coupled)) of the same compound?
**A.** Its value is “completely blocked”.

**Q.** What about the “Effect on phosphorylation of protein kinase B (Akt)” value (Gαi subunits) of the same compound?
**A.** Its value is “no effect”.

**Q.** And the “Effect of inhibitor on NECA-induced cAMP accumulation” value [3]?
**A.** Its value is “did not show any effect”.

**Q.** And the “Effect on blood pressure” value [4]?
**A.** Its value is “decrease blood pressure”.

**Q.** What about the “Block of the maximal agonist effect” value (M2 muscarinic receptor) of the same compound?
**A.** The value was ≤ 30%.

**Q.** And the “Effect on CPA-induced intracellular calcium mobilization” value (endogenous A1AR)?
**A.** The value was “completely blocked”.

**Q.** What about the “Effect on Akt1/2/3 activity” value (Gi-coupled P2Y12R) of the same compound?
**A.** The value was “no effect”.

**Q.** What about the “Effect on the maximum effect of 2MeSADP-stimulated Akt activity” value (Gi-coupled P2Y12R) of the same compound?
**A.** Its value is “modest but significant inhibition”.

**Q.** What about the “Effect on 2MeSADP-induced Akt1/2/3 phosphorylation” value (Gαq-coupled P2Y1R) of the same compound?
**A.** Its value is “completely inhibited”.

**Q.** And the “Effect on ERK1/2 stimulation” value [5]?
**A.** The value was “only partially reduced”.

**Q.** What about the “Effect on ERK1/2 activation” value (ERK1/2 activation; UBO-QIC 10 nM, initial experiment) of the same compound?
**A.** The value was “little if any effect”.

**Q.** And the “Effect on agonist concentration-response curves, ERK1/2” value (ERK1/2 activation; in all cases (P2Y1, A1AR, M2, M3))?
**A.** The value was “somewhat non-parallel right shift”.

**Q.** And the “Effect on Gα16” value (Gα16)?
**A.** Its value is “could inhibit Gα16”.

**Q.** And the “Effect on Akt1/2/3 activity” value (Gi-coupled A1AR)?
**A.** The value was “no effect”.

**Q.** What about the “Effect on CGS21680-induced cAMP accumulation” value (recombinant human A2AAR) of the same compound?
**A.** The value was “did not affect”.

**Q.** What does the source list for `C=C1C(=O)NC(C)C(=O)N(C)C(C)C(=O)NC(C(OC(=O)C(NC(C)=O)C(O)C(C)C)C(C)C)C(=O)N(C)C(C(C)OC)C(=O)OC(C)C(NC(C)=O)C(=O)OC(Cc2ccccc2)C(=O)N1C` (stereo not drawn) [YM-254890] (Ac-T[PhLac][NMeDha]A[NMeA][X2][NMeT](Me); ester 1-C; configuration not given here)?
**A.** Inhibition of UTP-mediated Ca2+ release (Gαq [6]): much larger inhibition; Effect on Gα15-mediated Ca2+ release (Gα15): only a small effect; Inhibition of fMLP-induced Ca2+ mobilization (Gβγ): to a lesser extent than pertussis toxin; Effect on release of GDP from Gαq (Gαq [7]): inhibits the release of GDP from Gαq

**Q.** For `COc1ccc2c(c1)c(C1=C(c3c[nH]c4ccccc34)C(=O)NC1=O)cn2CCCN(C)C` [GO6983, 3-[1-[3-(dimethylamino)propyl]-5-methoxy-1H-indol-3-yl]-4-(1H-indol-3-yl)-1H-pyrrole-2,5-dione], which “Effect on ERK1/2 phosphorylation” value (M3 muscarinic receptor) is on record?
**A.** The value was “completely blocked”.

**Q.** What about the “Effect on ERK1/2 phosphorylation” value (P2Y1R) of the same compound?
**A.** The value was “completely blocked”.
